The subject of data set [1] is Mus musculus. Put plainly: Hypolipidemic activity in CF1 mouse assessed as serum cholesterol level at 150 mg/kg/day administered for 16 days measured on day 9 relative to control. Format: functional. In a few lines: (§1)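 Male CF1 mice (28 g) were dosed daily for 16 days, with drug suspended in 1% carboxymethylcellulose. On days 9 and 16 blood was drawn from the tail vein and serum spun at 3000 g for 3 min. Total cholesterol was measured by the Liebermann-Burchard reaction and triglyceride by a commercial kit. Results are percent of vehicle control, n = 6, mean ± SD, Student's t-test.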

Data set [2] relates to Mus musculus. Nature of the data set: Hypolipidemic activity in CF1 mouse assessed as serum triglyceride level at 150 mg/kg/day administered for 16 days measured on day 16 relative to control. Format: functional. In a few lines:
as §1

Data set [3] concerns Mus musculus. Nature of the data set: Hypolipidemic activity in CF1 mouse assessed as serum triglyceride level at 150 mg/kg/day administered for 16 days measured on day 16 relative to control.
A further data set has as its system SW480. Nature of the data set: Cytotoxicity against human SW480 cells after 3 days by trypan blue exclusion technique. The class given is functional. As to conditions: SW480, 72 h, read-out: ED50 (the source's name). In a few lines: (§2)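 Tumor cells were mixed on day 0 with sterile drug at 1–100 µg/ml (from 1 mM stock in 0.05% Tween 80 water) in growth medium, 1 ml final. Cells were counted on day 3, while growth was still logarithmic. The concentration killing 50% of cells was read from a semilog plot.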

For another data set, the system named is L1210. Nature of the data set: Cytotoxicity against mouse L1210 cells after 3 days by trypan blue exclusion technique. The class given is functional. The following applies: L1210, 72 h, read-out: ED50 (the source's name). In a few lines: as §2
Data set [4] is described as follows: Cytotoxicity against human TMOLT3 cells after 3 days by trypan blue exclusion technique. Format: functional. As to conditions: MOLT-3, 72 h, read-out: ED50 (the source's name). In a few lines: as §2
The nature of data set [5]: Cytotoxicity against human HeLaS3 cells after 3 days by trypan blue exclusion technique. The class given is functional. The following applies: HeLa S3, 72 h, read-out: ED50 (the source's name). In a few lines: as §2
A short description of data set [6]: Cytotoxicity against human MB9812 cells after 3 days by trypan blue exclusion technique. The class given is functional. As to conditions: MB9812, 72 h, read-out: ED50 (the source's name). In a few lines: as §2
The nature of data set [7]: Cytotoxicity against human EH118MG cells after 3 days by trypan blue exclusion technique. As to conditions: 72 h, read-out: ED50 (the source's name). The class given is functional. The essentials:
as §2

Another data set deals with KB. Nature of the data set: Cytotoxicity against human KB cells after 3 days by trypan blue exclusion technique. Format: functional. As to conditions: 72 h, read-out: ED50 (the source's name). In a few lines: as §2
The subject of data set [8] is Mus musculus. Put plainly: Antiinflammatory activity against CF1 mouse assessed as inhibition of carrageenan-induced paw edema at 8 mg/kg/day, ip administered 30 mins before carrageenan challenge measured after 3 hrs relative to control. The following applies: route intraperitoneal. The class given is functional. In a few lines:
(§3)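 CF1 male mice (ca. 25 g) got drug ip in 0.05% Tween 80 water twice, 3 h and 30 min before 0.2 ml of 1% carrageenan in 0.9% saline was injected into the right hind plantar surface. The left foot got saline as baseline. After 3 h both feet were cut off at the ankle and paw weight gain was compared; results are percent inhibition, n = 6, mean ± SD.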
In general terms: The carrageenan paw model is a standard test of acute inflammation.

For data set [9], the system named is Mus musculus. Put plainly: Hypolipidemic activity in CF1 mouse assessed as serum cholesterol level at 8 mg/kg/day, ip administered for 16 days measured on day 16 relative to control.
The test system of data set [10] is Mus musculus. Put plainly: Hypolipidemic activity in CF1 mouse assessed as serum cholesterol level at 8 mg/kg/day, ip administered for 16 days measured on day 16 relative to control. The class given is functional. The following applies: route intraperitoneal. The essentials: as §1
In another data set the test system is Ehrlich. Nature of the data set: In vivo antineoplastic activity against mouse Ehrlich ascite carcinoma cells xenografted in CF1 mouse assessed as inhibition of tumor growth at 8 mg/kg/day after 9 days relative to control. Format: functional. As to conditions: 216 h. In a few lines: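 On day 0, CF1 male mice (ca. 25 g) received 2 × 10^6 Ehrlich ascites cells ip in isotonic saline. Drug in 0.05% Tween 80 water was given at 8 mg/kg/day on days 1–9. On day 10 ascites fluid was collected, and volume and packed-cell volume per animal were used to calculate percent tumor growth inhibition; n = 6, mean ± SD.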

Data set [11] in a line: Cytotoxicity against human TE-418 cells after 3 days by trypan blue exclusion technique. Format: functional. As to conditions: TE-418, 72 h, read-out: ED50 (the source's name). The essentials:
as §2

Data set [12] deals with Mus musculus. Nature of the data set: Hypolipidemic activity in CF1 mouse assessed as serum cholesterol level at 8 mg/kg/day, ip administered for 16 days measured on day 9 relative to control. As to conditions: route intraperitoneal. The class given is functional. The essentials:
as §1

Data set [13] concerns Mus musculus. Put plainly: Toxicity in CF1 mouse assessed as change in CNS and motor activity at 8 mg/kg/day administered in multiple doses for 16 days. The following applies: in vivo, 384 h. Format: organism-based. The essentials:
(§4)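 During 16 days of multiple ip dosing at 8 mg/kg/day, mice were watched for body weight loss, food consumption, and behavioral, CNS and motor activity.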

Data set [14] relates to Mus musculus. Nature of the data set: Toxicity in CF1 mouse assessed as body weight loss at 8 mg/kg/day administered in multiple doses for 16 days. The class given is organism-based. The following applies: in vivo, 384 h. In a few lines:
as §4

The subject of data set [15] is Mus musculus. Nature of the data set: Toxicity in CF1 mouse assessed as change in food consumption at 8 mg/kg/day administered in multiple doses for 16 days. The class given is organism-based. As to conditions: in vivo, 384 h. In a few lines: as §4
The test system of data set [16] is Mus musculus. Put plainly: Toxicity in CF1 mouse assessed as behavioral changes at 8 mg/kg/day administered in multiple doses for 16 days. As to conditions: in vivo, 384 h. The class given is organism-based. In a few lines:
as §4

Data set [17] has as its system Mus musculus. Put plainly: Antiinflammatory activity against CF1 mouse assessed as inhibition of carrageenan-induced paw edema at 10 mg/kg administered 30 mins before carrageenan challenge measured after 3 hrs relative to control. The class given is functional. The essentials: as §3
The subject of data set [18] is Mus musculus. Nature of the data set: Antiinflammatory activity against CF1 mouse assessed as inhibition of carrageenan-induced paw edema at 50 mg/kg administered 30 mins before carrageenan challenge measured after 3 hrs relative to control. The class given is functional. In a few lines: as §3

What is called inhibition in vivo is how much of the control response was suppressed.

The structures appear in SMILES notation. In brackets after ≈: the same amount, converted by molar mass.

Consider `CCOC(=O)C(C)(C)Oc1ccc(Cl)cc1` [CLOFIBRATE], for which the Activity in the data set with Mus musculus [1] is 88%; in the data set on Mus musculus [2] it was 75%; in the data set with Mus musculus [3], 75%.

Turning to `Nc1ccn([C@@H]2O[C@H](CO)[C@@H](O)[C@@H]2O)c(=O)n1` [CYTARABINE], the EC50 in the data set with SW480 was 3.42 µg/mL (≈ 14.1 µM); with L1210, 2.76 µg/mL (≈ 11.3 µM); in [4], 2.67 µg/mL (≈ 11 µM); in data set [5], 2.13 µg/mL (≈ 8.76 µM); in [6], 4.6 µg/mL (≈ 18.9 µM); in [7], 1.88 µg/mL (≈ 7.73 µM). For the same molecule, the EC50 in the data set on KB stood at 2.84 µg/mL (≈ 11.7 µM).

Take `O=c1[nH]cc(F)c(=O)[nH]1` [FLUOROURACIL]: the EC50 is 3.09 µg/mL (≈ 23.8 µM) with SW480; 1.41 µg/mL (≈ 10.8 µM) in the data set on L1210; 2.14 µg/mL (≈ 16.5 µM) in [4]; 2.47 µg/mL (≈ 19 µM) in [5]; 5.64 µg/mL (≈ 43.4 µM) in data set [6]; 1.28 µg/mL (≈ 9.84 µM) in data set [7]. Besides, the EC50 in the data set with KB was 1.25 µg/mL (≈ 9.61 µM).

Turning to `COc1cc([C@H]2Oc3cc(-c4cc(=O)c5c(O)cc(O)cc5o4)ccc3O[C@@H]2CO)ccc1O` [HYDNOCARPIN], the EC50 is 2 µg/mL (≈ 4.31 µM) with SW480; 3.65 µg/mL (≈ 7.86 µM) with L1210; 2.94 µg/mL (≈ 6.33 µM) in data set [4]; 2.02 µg/mL (≈ 4.35 µM) in data set [5]; 8.18 µg/mL (≈ 17.6 µM) in data set [6]; 2.59 µg/mL (≈ 5.58 µM) in data set [7]. Moreover, the EC50 in the data set on KB was determined as 1.15 µg/mL (≈ 2.48 µM); in [11] it was 2.14 µg/mL (≈ 4.61 µM). Also, the inhibition in vivo at 8 mg/kg/day in the data set with Mus musculus [8] was found to be 42%; with Ehrlich, 84.8%. Besides, the Activity is 62% in the data set with Mus musculus [9], 62% in the data set on Mus musculus [10] and 83% with Mus musculus [12].

For the molecule `COc1cc(/C=C(\CO)c2cc([C@H]3Oc4cc(-c5cc(=O)c6c(O)cc(O)cc6o5)ccc4O[C@@H]3CO)cc(OC)c2O)ccc1O` [HYDNOWIGHTIN], the Activity result in the data set on Mus musculus [13] is reported as “Non-toxic”; in the data set on Mus musculus [14], “Non-toxic”; in the data set with Mus musculus [15], “Non-toxic”; with Mus musculus [9], 59%; in the data set with Mus musculus [16], “Non-toxic”; in the data set on Mus musculus [10], 59%. For the same molecule, in the data set with Mus musculus [12], the Activity turned out to be 80%. Further, the EC50 worked out at 2.38 µg/mL (≈ 3.7 µM) in the data set with SW480; 3.07 µg/mL (≈ 4.78 µM) in the data set on L1210; 4.33 µg/mL (≈ 6.74 µM) in data set [4]; 3.01 µg/mL (≈ 4.68 µM) in [5]; 7.49 µg/mL (≈ 11.7 µM) in data set [6]; 5.02 µg/mL (≈ 7.81 µM) in data set [7]. The EC50 with KB was 1.96 µg/mL (≈ 3.05 µM); in data set [11], 2.5 µg/mL (≈ 3.89 µM). Also, the inhibition in vivo at 8 mg/kg/day in the data set on Mus musculus [8] was 24%; with Ehrlich, 12.1%.

On to `NC(=O)NO` [HYDROXYUREA], for which the EC50 was determined as 4.79 µg/mL (≈ 63 µM) in the data set on SW480; 2.67 µg/mL (≈ 35.1 µM) in the data set with L1210; 3.18 µg/mL (≈ 41.8 µM) in data set [4]; 1.96 µg/mL (≈ 25.8 µM) in data set [5]; 7.37 µg/mL (≈ 96.9 µM) in [6]; 2.27 µg/mL (≈ 29.8 µM) in [7]. In addition, the EC50 stood at 5.29 µg/mL (≈ 69.6 µM) in the data set on KB and 7.54 µg/mL (≈ 99.1 µM) in data set [11].

Take `COc1ccc2c(c1)c(CC(=O)O)c(C)n2C(=O)c1ccc(Cl)cc1` [INDOMETHACIN]: the inhibition in vivo at 10 mg/kg in the data set on Mus musculus [17] turned out to be 78%.

On to `COc1cc([C@@H]2c3c(oc4cc(O)cc(O)c4c3=O)-c3cc(O)c(O)cc3[C@@H]2CO)ccc1O` [NEOHYDNOCARPIN], for which the EC50 with SW480 was determined as 2.03 µg/mL (≈ 4.37 µM); in the data set with L1210, 3.29 µg/mL (≈ 7.08 µM); in data set [4], 3.05 µg/mL (≈ 6.57 µM); in data set [5], 2.12 µg/mL (≈ 4.56 µM); in [6] it was 4.53 µg/mL (≈ 9.75 µM); in data set [7], 4.07 µg/mL (≈ 8.76 µM). Besides, the EC50 in the data set with KB came out at 1.06 µg/mL (≈ 2.28 µM); in data set [11] it was 2.49 µg/mL (≈ 5.36 µM). For the same molecule, the inhibition in vivo at 8 mg/kg/day in the data set on Mus musculus [8] was 6%; in the data set with Ehrlich, 43.1%. Also, the Activity is 79% with Mus musculus [9], 79% with Mus musculus [10] and 85% with Mus musculus [12].

With `CCCCC1C(=O)N(c2ccccc2)N(c2ccccc2)C1=O` [PHENYLBUTAZONE], the inhibition in vivo at 50 mg/kg with Mus musculus [18] turned out to be 47%.
